Data published in ChEMBL document CHEMBL1149885, “Active core structure of terfestatin A, a new specific inhibitor of auxin signaling” (Bioorg Med Chem, 2008).
The source made the active and inactive calls. The rule behind the calls is not given here.

Tested on: Arabidopsis
Experiment: Inhibition of indole-3-acetic acid-induced GUS reporter gene expression in Arabidopsis BA3 at 50 uM after 5 hrs
Format: functional, organism-based
Summary of the method: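 Arabidopsis BA3::GUS seedlings (GUS under an auxin-responsive promoter) were grown vertically for 5 days under continuous light. They were moved into GM (0.5x MS salts, 1% sucrose, B5 vitamins, 0.2 g/L MES, pH 5.8) holding 50 µM derivative plus 1 µM IAA for 5 h. GUS was then stained histochemically with 1 mM X-Gluc at 37 °C for 3–4 h.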

SMILES	Activity
COc1c(O[C@@H]2O[C@H](CO)[C@@H](O)[C@H](O)[C@H]2O)c(-c2ccccc2)cc(O)c1-c1ccccc1	inactive
OC[C@H]1O[C@@H](Oc2c(-c3ccccc3)cc(O)c(-c3cccc4ccccc34)c2O)[C@H](O)[C@@H](O)[C@@H]1O (single isomer, unassigned)	inactive
CCCCOc1c(-c2ccccc2)cc(O)c(-c2ccccc2)c1O	Active
CCCCCOc1c(-c2ccccc2)cc(O)c(-c2ccccc2)c1O	Active
COc1cc(-c2ccccc2)c(O[C@H]2O[C@@H](CO)[C@H](O)[C@@H](O)[C@@H]2O)c(O)c1-c1ccccc1	inactive
CCCCOc1ccc(-c2c(O)cc(-c3ccccc3)c(O[C@@H]3O[C@H](CO)[C@@H](O)[C@H](O)[C@H]3O)c2O)cc1	inactive
OC[C@H]1O[C@@H](Oc2ccc(O)c(-c3ccccc3)c2O)[C@H](O)[C@@H](O)[C@@H]1O	inactive
CCOC(=O)CCCCOc1ccc(-c2cc(O)c(-c3ccccc3)c(O)c2O[C@@H]2O[C@H](CO)[C@@H](O)[C@H](O)[C@H]2O)cc1	inactive
OC[C@H]1O[C@@H](Oc2c(O)cc(O)cc2-c2ccccc2)[C@H](O)[C@@H](O)[C@@H]1O	inactive
CC(=O)OC[C@H]1O[C@@H](Oc2c(-c3ccccc3)cc(O)c(-c3ccccc3)c2O)[C@H](OC(C)=O)[C@@H](OC(C)=O)[C@@H]1OC(C)=O	inactive
COCOc1c(-c2ccccc2)cc(O)c(-c2ccccc2)c1O	Active
CCOc1c(-c2ccccc2)cc(O)c(-c2ccccc2)c1O	Active
Cc1ccc(-c2c(O)cc(-c3ccccc3)c(O[C@@H]3O[C@H](CO)[C@@H](O)[C@H](O)[C@H]3O)c2O)cc1	inactive
Oc1cc(-c2ccccc2)c(OCC2CCCCC2)c(O)c1-c1ccccc1	inactive
CC(C)COc1c(-c2ccccc2)cc(O)c(-c2ccccc2)c1O	inactive
CCCCCCOc1c(-c2ccccc2)cc(O)c(-c2ccccc2)c1O	inactive
CCCOc1c(-c2ccccc2)cc(O)c(-c2ccccc2)c1O	Active
Oc1cc(-c2ccccc2)c(OCC2CC2)c(O)c1-c1ccccc1	inactive
COC(=O)c1ccc(-c2cc(O)c(-c3ccccc3)c(O)c2O[C@@H]2O[C@H](CO)[C@@H](O)[C@H](O)[C@H]2O)cc1	inactive
Oc1cc(-c2ccccc2)c(OCCCCCl)c(O)c1-c1ccccc1	Active
CCCCOc1ccc(-c2cc(O)c(-c3ccccc3)c(O)c2O[C@@H]2O[C@H](CO)[C@@H](O)[C@H](O)[C@H]2O)cc1	inactive
OC[C@H]1O[C@@H](Oc2cc(-c3ccccc3)c(O)cc2-c2ccccc2)[C@H](O)[C@@H](O)[C@@H]1O	Active
